Scp-1 inhibitor: inhibitors of human Scp-1 phosphatase; Recombinant Scp1, phosphopeptide, malachite green phosphate absorbance; inhibition, % at 20 µM; 0.88% of 340,000 active; AID 493091;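 active = inhibition above about 50% at 20 µM, limit read from the data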;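 note: plate controls were DMSO wells with enzyme for no effect and wells lacking enzyme for full effect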
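Assay system: SCP-1 catalytic fragment, aa 76-261 | Buffer or medium: Tris acetate buffer pH 5.5 with MgCl2 and Tween-20 | Compound: One concentration, 20 µM, with 1.0% DMSO | Also added: Phospho 17-mer peptide substrate | Signal: Absorbance at 630 nm | Incubation: 45 min enzyme reaction at room temperature | Measure: % inhibition of SCP-1 phosphate liberation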
HKDC1 inh: HKDC1 (human) hexokinase inhibition; recombinant HKDC1, G6PDH/diaphorase resazurin coupled fluorescence; inhibition, % at 20 µM; 0.16% of 340,000 active; AID 493160;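 active = inhibition above about 35% when tested at 20 µM, limit read from the data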;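 note: plate controls were DMSO wells with enzyme for no effect and DMSO wells lacking enzyme for full effect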
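Test system: Recombinant HKDC1 (HK5) hexokinase enzyme, produced in-house | Input: HKDC1 at 5 µg/mL | Buffer or medium: Tris pH 8.0 buffer with MgCl2, Tween-20, BSA, BME | Schedule: 90 min reaction incubation at room temperature, dark | Technique: Resazurin-to-resorufin fluorescence via G6PDH and diaphorase coupling, 525/613 nm | Controls: DMSO wells with and without enzyme mix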
STEP inh: STEP (human) phosphatase inhibition; recombinant STEP, OMFP fluorogenic substrate, fluorescence; inhibition, % at 20 µM; 0.25% of 360,000 active; AID 588621;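 active = inhibition at 20 µM, scaled per plate between control wells, above about 37%, limit read from the data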;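 note: 0% = DMSO with enzyme and substrate and 100% = substrate only without enzyme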
Target sequence (P54829 whole entry, looked up): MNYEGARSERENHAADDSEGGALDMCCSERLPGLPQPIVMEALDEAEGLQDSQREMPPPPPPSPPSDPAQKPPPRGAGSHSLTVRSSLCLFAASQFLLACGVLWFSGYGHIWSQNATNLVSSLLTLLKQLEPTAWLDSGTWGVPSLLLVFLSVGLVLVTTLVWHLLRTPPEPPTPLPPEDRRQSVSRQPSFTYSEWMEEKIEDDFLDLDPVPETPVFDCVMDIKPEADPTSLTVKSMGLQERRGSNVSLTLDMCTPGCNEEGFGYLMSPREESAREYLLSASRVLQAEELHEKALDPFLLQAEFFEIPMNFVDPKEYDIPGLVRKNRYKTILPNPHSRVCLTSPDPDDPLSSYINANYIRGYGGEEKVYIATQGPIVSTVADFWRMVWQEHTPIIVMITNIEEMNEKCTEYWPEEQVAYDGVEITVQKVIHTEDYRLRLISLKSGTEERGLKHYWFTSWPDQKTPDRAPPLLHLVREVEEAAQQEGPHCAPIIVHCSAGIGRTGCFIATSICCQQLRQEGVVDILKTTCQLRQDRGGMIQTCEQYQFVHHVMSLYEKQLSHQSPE
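Assay system: isolated STEP enzyme. Buffer or medium: pH 6.0 Bis-Tris with DTT and Tween 20. Also added: fluorogenic phosphatase substrate OMFP at 25 µM final. Dosing: 20 µM, 1% DMSO. Timing: 20 min reaction, room temperature, in the dark. Measured by: fluorescence intensity, excitation 480 nm, emission 540 nm. Evaluation: normalized % inhibition.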
DNMT1 block: DNMT1 (human) enzyme inhibition; inhibition (reported as % activation of signal), % at 10 µM; DNMT1 molecular beacon, Hinp1I cleavage, fluorescence; 0.83% of 360,000 active; AID 588458; in the data active = inhibition above about 50%
SUMO1-SIM PPI: modulators of human SUMO1-mediated protein-protein interactions; SUMO1 binding to a labelled peptide, TR-FRET, 1 h; inhibition, % at 20 µM; 0.33% of 360,000 active; AID 602429; in the data active = inhibition above about 37%
Target sequence (P63165 whole entry, looked up): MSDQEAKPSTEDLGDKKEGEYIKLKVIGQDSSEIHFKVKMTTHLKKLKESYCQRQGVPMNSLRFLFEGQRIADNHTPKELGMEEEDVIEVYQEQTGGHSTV
LMPTP block: LMPTP (human) inhibition; recombinant LMPTP-A, OMFP fluorogenic substrate, fluorescence intensity; inhibition, % at 20 µM; 0.22% of 360,000 active; AID 651560;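 active = compounds that cut the enzyme signal by at least half of the control window in the single-dose screen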;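 note: plate controls were DMSO wells with enzyme plus substrate for no effect and substrate without enzyme for full effect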
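Test system: LMPTP-A phosphatase enzyme. Amount: LMPTP-A at 0.625 nM final in the reaction. Reagent: OMFP substrate, 400 µM final. Times: 50 min at room temperature. Signal: endpoint fluorescence intensity from OMFP dephosphorylation. Read-out basis: % inhibition. Benchmarks: no-enzyme and uninhibited controls.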
Scp1 confirm: confirmation of human Scp-1 phosphatase inhibitors; shares compounds with Scp-1 inhibitor; recombinant SCP-1 catalytic domain, phosphate release, malachite green absorbance; inhibition, % at 20 µM; 61% of 2,500 active; AID 540281;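 note: plate controls were DMSO with enzyme for no effect and buffer wells lacking enzyme for full effect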
Scp-1 MG ctr: colorimetric interference in Scp-1 counter-screen. shares compounds with Scp-1 inhibitor. Colorimetric interference counterscreen, malachite green absorbance 630 nm. apparent inhibition (interference), % at 20 µM. 2,500 tested, under 10 active;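 note: compounds added after enzyme reaction finished so only phosphate colour detection is probed; plate controls were DMSO wells with completed Scp-1 reaction for no effect and substrate wells lacking enzyme for full effect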
Scp-1 Tm shift: validation of human Scp-1 inhibitors by thermal shift binding | shares compounds with Scp-1 inhibitor | Recombinant SCP1, Sypro Orange thermal shift Tm | thermal shift relative to vanadate control, % at 40 µM | 25% of 1,500 active;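 active = substances whose mean melting-temperature shift, as a percentage of the reference inhibitor's shift, reaches about 5.3%, limit read from the data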;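 note: 0% = Tm of DMSO wells and 100% = Tm with sodium orthovanadate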
DNMT1 confirm: confirmation of human DNMT1 inhibitors; shares compounds with DNMT1 block; DNMT1 molecular beacon HinP1I cleavage, fluorescence; inhibition, % at 10 µM; 8% of 2,300 active;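 active = average inhibition of at least 30% in the single-concentration confirmation test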
DNMT1 interf: shows spectral interference in the DNMT1 beacon assay; shares compounds with DNMT1 block; activation (fluorescence interference), % at 10 µM; 1% of 2,300 active; DNMT1 molecular beacon spectral interference counterscreen, fluorescence 485/520;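 active = activation of at least 30% at 10 µM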;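 note: DNMT1 catalytic domain with a HinP1I cleavage step and a FAM/dabcyl DNA beacon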
* hit, by the source's call; . = no result given. Hits are enriched below; roughly 1.8% of the tested compounds scored in any of these assays.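 Rule for the calls, unless noted: active = inhibition of at least 30% at 20 µM; inactive = the rest.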

SMILES	Scp-1 inhibitor	HKDC1 inh	STEP inh	DNMT1 block	SUMO1-SIM PPI	LMPTP block	Scp1 confirm	Scp-1 MG ctr	Scp-1 Tm shift	DNMT1 confirm	DNMT1 interf
c1coc(-c2nnc3sc(Cc4cccs4)nn23)c1	86*	13	4	67*	19	26	61*	-11	1	0	-1
O=C1CCCC(O)=C1Sc1ccccc1C(=O)O	57*	-8	8	67*	13	3	37*	-18	1	2	0
N=C1S/C(=C\c2ccccc2F)C(=O)N1c1ccc(F)cc1	87*	-8	18	60*	-3	38	-6	-9	.	3	-1
CC1CCCCC1NC(=O)COC(=O)c1c2c(nc3ccccc13)/C(=C\c1ccco1)CC2 (centres undefined)	50*	12	24	85*	22	50*	60*	-8	9.4*	10	2
COc1cc(NC(=O)c2noc3c2CCC3)c(OC)cc1Cl	72*	-2	11	101*	7	4	70*	-13	3	11	2
COc1ccc(NC(=O)c2c3c(nc4ccccc24)CCC3)cc1S(=O)(=O)N1CCOCC1	81*	3	8	86*	9	2	59*	-14	11*	8	3
CC(=O)NC1CC2CCCC(C1)N2C(=O)Nc1ccc(Cl)cc1 (centres undefined)	.	.	2	2	4	-1	.	.	.	.	.
CCOc1cc(/C=C(/C#N)c2nc3ccccc3[nH]2)ccc1Oc1ccc([N+](=O)[O-])cn1	-1	-1	0	35	-5	2	.	.	.	.	.
CCC(C)CN1C(=O)CN(S(C)(=O)=O)CC1(C)C(=O)NCc1ccccc1 (centres undefined)	.	.	.	.	-2	-1	.	.	.	.	.
Cc1ccsc1/C=C/C1=Cc2c(sc(NC(=O)CSc3n[nH]c(N)n3)c2C#N)C(C)(C)C1	58*	3	12	90*	32	10	25	-14	.	4	1
CCCc1nc2sc3ccccc3c(=O)c2c(=O)n1Cc1ccco1	68*	4	11	76*	9	22	54*	-4	-10	1	-1
O=C(O)c1cccc(-n2cccc2/C=N/O)c1	77*	4	11	105*	-1	5	65*	-8	-13	3	1
CC(Oc1ccc2c(-c3ccccc3)cc(=O)oc2c1)C(=O)NC(Cc1c[nH]c2ccc(O)cc12)C(=O)O (centres undefined)	27	9	-1	8	-1	-1	.	.	.	.	.
NC(=O)c1ncn([C@@H]2O[C@H](CNCc3cc(Cl)ccc3OCc3ccc(Cl)cc3)[C@@H](O)[C@H]2O)n1	4	-3	-1	-1	1	0	.	.	.	.	.
O=C(OCC(=O)N1CCc2ccccc2C1)c1ccc(O)cc1	-9	-1	-1	0	2	1	.	.	.	.	.
Cc1ccc([N+](=O)[O-])cc1NC(=O)Cc1cccs1	67*	-4	0	81*	-12	26	60*	-22	5.9*	8	2
Cc1ccccc1CSCC(=O)NC(=O)NCc1ccco1	56*	1	7	76*	6	12	73*	-7	-15	0	5
CN(CC(=O)NCC(c1ccco1)N1CCCCC1)S(=O)(=O)c1ccc(Cl)cc1 (centres undefined)	2	-4	0	25	0	0	.	.	.	.	.
CNC(=O)C[C@@H]1C(=O)N(C2CCCCC2)CC1(C)C	.	.	-4	2	5	-1	.	.	.	.	.
Cc1ccc(NC(=O)CN2C(=O)N/C(=C/c3cc(C)n(-c4cccc(C(=O)O)c4)c3C)C2=O)cc1	59*	0	18	84*	30	7	66*	-10	6.9*	10	-1
CCCCn1c(SCC(=O)NC(=O)NCc2ccco2)nc2cc(S(N)(=O)=O)ccc21	64*	-4	2	89*	5	9	58*	-12	-3	5	1
CN(C)c1ccc(/C=C2\CCC/C(=C\c3ccccc3)C2=O)cc1	-5	4	-21	11	-21	4	.	.	.	.	.
Cc1cccc(N2CCN(C(=O)CCS(=O)(=O)c3ccc(Br)cc3)CC2C)c1 (centres undefined)	84*	-5	3	70*	0	0	74*	-6	-1	1	-1
Cc1cc(/C=N/NC(=O)c2cccc(N(C)C)c2)c(C)n1-c1cc(C(=O)O)cc(C(=O)O)c1	66*	-4	17	81*	22	-1	53*	-14	7.5*	9	3
COC(=O)C[C@@H]1C[C@@H]2c3cc(NS(=O)(=O)c4ccc(F)cc4)ccc3O[C@@H]2[C@H](CO)O1	.	.	-3	6	4	-1	.	.	.	.	.
SMILES	Scp-1 inhibitor	HKDC1 inh	STEP inh	DNMT1 block	SUMO1-SIM PPI	LMPTP block	Scp1 confirm	Scp-1 MG ctr	Scp-1 Tm shift	DNMT1 confirm	DNMT1 interf
O=c1ccn([C@@H]2O[C@H](CNCc3cccn3-c3nccs3)[C@@H](O)[C@H]2O)c(=O)[nH]1	.	.	-2	5	3	-1	.	.	.	.	.
C#CCn1cc(CNC[C@H]2O[C@@H](n3cnc4c(=O)[nH]c(N)nc43)[C@H](O)[C@@H]2O)c2ccccc21	.	.	-2	-4	0	0	.	.	.	.	.
Cc1cc(C=O)c(C)n1-c1ccc(Cl)c(C(=O)O)c1	74*	4	66*	88*	10	4	76*	-16	6.2*	21	-2
CCCCC(=O)Nc1ccc(N2CCN(C(=O)CC)CC2)cc1	-11	-7	1	7	-5	-1	.	.	.	.	.
CN1CCC(C)(C(=O)Nc2ccc3c(c2)OCCO3)C1 (centres undefined)	.	.	0	3	2	1	.	.	.	.	.
O=C(Cn1cnc2scc(-c3cccc([N+](=O)[O-])c3)c2c1=O)NCc1ccco1	78*	2	8	83*	-7	21	70*	-11	11*	16	-1
CCCn1c(=O)c2sccc2n2c(CCCC(=O)NCc3cccnc3)nnc12	-6	-5	-3	1	4	-1	.	.	.	.	.
CCCCC(=O)N(C)c1c(CC)nc2c(OCCOc3ccccc3)cccn12	.	.	2	-3	4	1	.	.	.	.	.
Cc1cc(CN(C)C(=O)c2ccc3nc(Cc4ccccc4F)oc3c2)on1	2	-3	0	-1	-2	1	.	.	.	.	.

Screening data from PubChem BioAssay.
